# Target: Histone deacetylase 1 (Homo sapiens, UniProt Q13547)
# Assay: Inhibition of HDAC1 by fluorescent activity assay
# Settings: not given
# Histone deacetylase 1, sequence (Q13547 whole entry): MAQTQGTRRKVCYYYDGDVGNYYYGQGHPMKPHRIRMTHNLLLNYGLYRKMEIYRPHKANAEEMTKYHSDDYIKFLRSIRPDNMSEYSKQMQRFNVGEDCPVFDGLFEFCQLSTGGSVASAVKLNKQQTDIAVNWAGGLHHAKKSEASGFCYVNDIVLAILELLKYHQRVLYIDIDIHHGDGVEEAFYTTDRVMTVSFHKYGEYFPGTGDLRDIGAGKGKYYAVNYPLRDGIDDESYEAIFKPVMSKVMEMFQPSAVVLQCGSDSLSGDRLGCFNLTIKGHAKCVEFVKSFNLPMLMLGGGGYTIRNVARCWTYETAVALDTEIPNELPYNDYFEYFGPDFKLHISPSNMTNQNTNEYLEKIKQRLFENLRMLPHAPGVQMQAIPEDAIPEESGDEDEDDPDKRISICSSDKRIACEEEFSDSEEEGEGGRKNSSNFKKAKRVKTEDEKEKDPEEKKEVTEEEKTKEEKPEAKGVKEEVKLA
row,IC50,SMILES
1,9 nM,CN(C)c1ccc(-c2nnc(Nc3ncc(C(=O)NO)cn3)o2)cc1
2,11 nM,CN(C)c1ccc(-c2nnc(Nc3ncc(C(=O)NO)cn3)s2)cc1
3,10 nM,O=C(NO)c1cnc(Nc2nnc(-c3ccc(Cl)cc3)s2)nc1

# Continued, compound first:
row,SMILES,IC50
1,O=C(NO)c1cnc(Nc2nnc(-c3ccc(F)cc3)o2)nc1,9 nM
2,O=C(NO)c1cnc(Nc2nnc(-c3ccccc3)s2)nc1,8 nM

# System: HCT-116
# Assay: Antiproliferative activity against human HCT116 cells by MTT assay
# Format: functional, cell-based
# Settings: not given
row,IC50,SMILES
1,200 nM,CN(C)c1ccc(-c2nnc(Nc3ncc(C(=O)NO)cn3)o2)cc1
2,200 nM,CN(C)c1ccc(-c2nnc(Nc3ncc(C(=O)NO)cn3)s2)cc1
3,160 nM,O=C(NO)c1cnc(Nc2nnc(-c3ccc(Cl)cc3)s2)nc1

# The next lines start with the compound.
row,SMILES,IC50
1,O=C(NO)c1cnc(Nc2nnc(-c3ccc(F)cc3)o2)nc1,60 nM
2,O=C(NO)c1cnc(Nc2nnc(-c3ccccc3)s2)nc1,80 nM

# System: not listed separately
# Assay: Antitumor activity against mouse EAC cells transplanted in Swiss albino mouse assessed as tumor weight inhibition in ascetic fluid at 0.2 mmol/kg, ip administered qd for 7 days measured on 8th day
# Format: functional
# Settings: Ehrlich, 168 h, read-out: GI
# Summary of the method: (§1)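 Ehrlich ascites carcinoma cells (9 days old) were taken from a donor mouse into sterile isotonic saline and adjusted to 10 × 10⁶ cells/mL. Mice received 0.1 mL per 10 g ip on day 0. Compound in PBS pH 7.2 (0.1 mL/10 g) was given ip on days 1–7 at 24-h intervals; controls received vehicle only. On day 8, after 6 h fasting, peritoneal cells were counted and ascitic fluid weight was taken from body weight before and after fluid removal.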
row,SMILES,inhibition in vivo at 200 µmol/kg
1,CN(C)c1ccc(-c2nnc(Nc3ncc(C(=O)NO)cn3)o2)cc1,55.5%
2,O=C(NO)c1cnc(Nc2nnc(-c3ccc(F)cc3)o2)nc1,24.1%
3,O=C(NO)c1cnc(Nc2nnc(-c3ccccc3)s2)nc1,14.2%
4,CN(C)c1ccc(-c2nnc(Nc3ncc(C(=O)NO)cn3)s2)cc1,61.1%
5,O=C(NO)c1cnc(Nc2nnc(-c3ccc(Cl)cc3)s2)nc1,48.3%

# System: not listed separately
# Assay: Antitumor activity against mouse EAC cells transplanted in Swiss albino mouse assessed as tumor cell inhibition in ascetic fluid at 0.2 mmol/kg, ip administered qd for 7 days measured on 8th day
# Format: functional
# Settings: Ehrlich, 168 h, read-out: GI
# Summary of the method: as §1
row,SMILES,inhibition in vivo at 200 µmol/kg
1,CN(C)c1ccc(-c2nnc(Nc3ncc(C(=O)NO)cn3)o2)cc1,56.8%
2,O=C(NO)c1cnc(Nc2nnc(-c3ccc(F)cc3)o2)nc1,16.4%
3,O=C(NO)c1cnc(Nc2nnc(-c3ccccc3)s2)nc1,29.5%
4,CN(C)c1ccc(-c2nnc(Nc3ncc(C(=O)NO)cn3)s2)cc1,51.1%
5,O=C(NO)c1cnc(Nc2nnc(-c3ccc(Cl)cc3)s2)nc1,32%

# System: not listed separately
# Assay: Antitumor activity against mouse EAC cells transplanted in Swiss albino mouse assessed as tumor weight inhibition in ascetic fluid at 1 mg/kg, ip administered qd for 7 days measured on 8th day
# Format: functional
# Settings: Ehrlich, 168 h, route intraperitoneal, read-out: GI
# Summary of the method: (§2)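 Swiss albino mice were inoculated ip on day 0 with 9-day-old Ehrlich ascites carcinoma cells from a donor mouse (10 × 10⁶ cells/mL in isotonic saline, 0.1 mL per 10 g). Mitomycin-C served as the standard at 1 mg/kg; controls received vehicle only. Mice were sacrificed on day 8 after 6 h without food and water. Peritoneal fluid cells were counted, and ascitic fluid weight came from body weight before and after draining the cavity.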
row,SMILES,inhibition in vivo at 1 mg/kg
1,CO[C@@]12[C@H](COC(N)=O)C3=C(C(=O)C(C)=C(N)C3=O)N1C[C@@H]1N[C@@H]12 [MITOMYCIN],100%

# System: not listed separately
# Assay: Antitumor activity against mouse EAC cells transplanted in Swiss albino mouse assessed as tumor cell inhibition in ascetic fluid at 1 mg/kg, ip administered qd for 7 days measured on 8th day
# Format: functional
# Settings: Ehrlich, 168 h, route intraperitoneal, read-out: GI
# Summary of the method: as §2
row,SMILES,inhibition in vivo at 1 mg/kg
1,CO[C@@]12[C@H](COC(N)=O)C3=C(C(=O)C(C)=C(N)C3=O)N1C[C@@H]1N[C@@H]12 [MITOMYCIN],100%
